Measured values: ChEMBL document CHEMBL1144897, “A potent, selective inhibitor of matrix metalloproteinase-3 for the topical treatment of chronic dermal ulcers” (J Med Chem, 2003)

Legend:
[1] = molecular target: Matrix metalloproteinase-14 (Homo sapiens, UniProt P50281); test: Inhibition of Matrix metalloprotease-14
How it was run: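 Catalytic-domain MMP-14 stock (10 μM) activated with trypsin (5 μg/mL) for 20 min at 25 °C, then quenched with soybean trypsin inhibitor (50 μg/mL). Run in Tris buffer pH 7.5 (100 mM Tris, 100 mM NaCl, 10 mM CaCl₂, 0.16% Brij 35) with 1 nM enzyme and 10 μM Mca-Pro-Leu-Gly-Leu-Dpa-Ala-Arg-NH₂ (final). Fluorogenic cleavage read; IC50 derived.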

[2] = molecular target: Matrix metalloproteinase-9 (Homo sapiens, UniProt P14780); test: Inhibition of human matrix metalloprotease-9 (MMP-9)
How it was run: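 Human catalytic-domain MMP-9 stock (1 μM) activated with 1 mM APMA for 1 h at 37 °C. Assayed at 1 nM enzyme in Tris buffer pH 7.5 (100 mM Tris, 100 mM NaCl, 10 mM CaCl₂, 0.16% Brij 35) with ≤1% DMSO. Inhibitor preincubated 15 min at 37 °C, then 5 μM Mca-Arg-Pro-Lys-Pro-Tyr-Ala-Nva-Trp-Met-Lys(Dnp)-NH₂ added for 1 h at 37 °C. Fluorescence read at ex 328/em 393 nm; IC50 taken from dose–response.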

Stromelysin-1 = Stromelysin-1 (Homo sapiens, UniProt P08254)
Matrilysin = molecular target: T1, Matrilysin (Homo sapiens, UniProt P09237); test: Inhibition of human matrix metalloprotease-7 (MMP-7)
T1 sequence (P09237 whole entry): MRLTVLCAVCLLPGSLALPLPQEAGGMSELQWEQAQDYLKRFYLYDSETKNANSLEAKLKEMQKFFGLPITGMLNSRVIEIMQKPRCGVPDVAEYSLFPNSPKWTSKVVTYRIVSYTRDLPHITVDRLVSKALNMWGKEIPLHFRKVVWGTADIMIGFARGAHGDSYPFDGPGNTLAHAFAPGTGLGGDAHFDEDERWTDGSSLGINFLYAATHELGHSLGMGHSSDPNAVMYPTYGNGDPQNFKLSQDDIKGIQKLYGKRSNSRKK

Chain of Stromelysin-1 (P08254 whole entry): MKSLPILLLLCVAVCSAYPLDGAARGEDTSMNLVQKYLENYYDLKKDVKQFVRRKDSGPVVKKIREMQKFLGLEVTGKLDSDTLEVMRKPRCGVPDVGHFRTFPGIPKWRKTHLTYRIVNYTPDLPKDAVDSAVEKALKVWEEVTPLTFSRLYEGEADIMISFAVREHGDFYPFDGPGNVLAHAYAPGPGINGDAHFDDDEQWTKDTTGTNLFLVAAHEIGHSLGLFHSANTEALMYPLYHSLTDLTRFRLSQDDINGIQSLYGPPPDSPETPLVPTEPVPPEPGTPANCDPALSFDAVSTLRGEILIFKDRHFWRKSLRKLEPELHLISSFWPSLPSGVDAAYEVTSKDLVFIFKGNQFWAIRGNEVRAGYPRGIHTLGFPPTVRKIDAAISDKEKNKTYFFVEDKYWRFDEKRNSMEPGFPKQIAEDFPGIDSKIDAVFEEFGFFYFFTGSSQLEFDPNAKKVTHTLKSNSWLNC
Chain of Matrix metalloproteinase-9 (P14780 whole entry): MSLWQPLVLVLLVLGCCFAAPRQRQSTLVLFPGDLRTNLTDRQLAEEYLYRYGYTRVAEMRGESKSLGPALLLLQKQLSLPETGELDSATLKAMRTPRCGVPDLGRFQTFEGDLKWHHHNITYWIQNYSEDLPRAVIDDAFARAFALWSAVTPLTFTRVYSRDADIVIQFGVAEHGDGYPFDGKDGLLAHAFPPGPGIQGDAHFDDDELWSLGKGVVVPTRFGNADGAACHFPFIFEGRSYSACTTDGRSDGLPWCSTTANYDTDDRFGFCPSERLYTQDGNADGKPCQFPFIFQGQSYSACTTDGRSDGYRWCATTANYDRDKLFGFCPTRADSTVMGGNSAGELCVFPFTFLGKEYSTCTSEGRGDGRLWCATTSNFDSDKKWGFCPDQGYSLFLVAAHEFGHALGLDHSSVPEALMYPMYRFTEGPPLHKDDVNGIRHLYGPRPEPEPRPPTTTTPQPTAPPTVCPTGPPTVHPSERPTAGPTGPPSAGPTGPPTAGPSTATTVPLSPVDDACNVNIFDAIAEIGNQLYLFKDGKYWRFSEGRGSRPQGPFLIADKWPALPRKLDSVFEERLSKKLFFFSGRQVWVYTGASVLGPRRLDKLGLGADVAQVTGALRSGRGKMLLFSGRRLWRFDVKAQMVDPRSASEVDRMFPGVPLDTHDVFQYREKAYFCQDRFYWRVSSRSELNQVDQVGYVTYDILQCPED

Row | IC50 [1] | IC50 [2] | IC50 (Stromelysin-1) | IC50 (Matrilysin) | Structure (SMILES)
1 | 4.6 nM | 0.6 nM |  |  | CNC(=O)[C@H](Cc1ccccc1)NC(=O)[C@H](CC(C)C)[C@H](CSc1cccs1)C(=O)NO [BATIMASTAT]
2 |  |  | 30 nM | 30 nM | CNC(=O)[C@H](Cc1ccc(OC)cc1)NC(=O)[C@@H](CC(=O)NO)CC(C)C
